Measurements taken from ChEMBL document CHEMBL4330096, “Discovery of potent and selective 5-azaindazole inhibitors of leucine-rich repeat kinase 2 (LRRK2) - Part 1” (Bioorg Med Chem Lett, 2019).
pIC50: −log10 of the molar value.

What was measured:
[1] = molecular target: Leucine-rich repeat serine/threonine-protein kinase 2 (Homo sapiens, UniProt Q5S007, G2019S); experiment: Inhibition of recombinant human GST-tagged LRRK2 G2019S mutant catalytic domain (970 to 2527 residues) expressed in baculovirus expression system by radiometric assay
Leucine-rich repeat serine/threonine-protein kinase 2, sequence (Q5S007 whole entry G2019S, the tested form may be a part): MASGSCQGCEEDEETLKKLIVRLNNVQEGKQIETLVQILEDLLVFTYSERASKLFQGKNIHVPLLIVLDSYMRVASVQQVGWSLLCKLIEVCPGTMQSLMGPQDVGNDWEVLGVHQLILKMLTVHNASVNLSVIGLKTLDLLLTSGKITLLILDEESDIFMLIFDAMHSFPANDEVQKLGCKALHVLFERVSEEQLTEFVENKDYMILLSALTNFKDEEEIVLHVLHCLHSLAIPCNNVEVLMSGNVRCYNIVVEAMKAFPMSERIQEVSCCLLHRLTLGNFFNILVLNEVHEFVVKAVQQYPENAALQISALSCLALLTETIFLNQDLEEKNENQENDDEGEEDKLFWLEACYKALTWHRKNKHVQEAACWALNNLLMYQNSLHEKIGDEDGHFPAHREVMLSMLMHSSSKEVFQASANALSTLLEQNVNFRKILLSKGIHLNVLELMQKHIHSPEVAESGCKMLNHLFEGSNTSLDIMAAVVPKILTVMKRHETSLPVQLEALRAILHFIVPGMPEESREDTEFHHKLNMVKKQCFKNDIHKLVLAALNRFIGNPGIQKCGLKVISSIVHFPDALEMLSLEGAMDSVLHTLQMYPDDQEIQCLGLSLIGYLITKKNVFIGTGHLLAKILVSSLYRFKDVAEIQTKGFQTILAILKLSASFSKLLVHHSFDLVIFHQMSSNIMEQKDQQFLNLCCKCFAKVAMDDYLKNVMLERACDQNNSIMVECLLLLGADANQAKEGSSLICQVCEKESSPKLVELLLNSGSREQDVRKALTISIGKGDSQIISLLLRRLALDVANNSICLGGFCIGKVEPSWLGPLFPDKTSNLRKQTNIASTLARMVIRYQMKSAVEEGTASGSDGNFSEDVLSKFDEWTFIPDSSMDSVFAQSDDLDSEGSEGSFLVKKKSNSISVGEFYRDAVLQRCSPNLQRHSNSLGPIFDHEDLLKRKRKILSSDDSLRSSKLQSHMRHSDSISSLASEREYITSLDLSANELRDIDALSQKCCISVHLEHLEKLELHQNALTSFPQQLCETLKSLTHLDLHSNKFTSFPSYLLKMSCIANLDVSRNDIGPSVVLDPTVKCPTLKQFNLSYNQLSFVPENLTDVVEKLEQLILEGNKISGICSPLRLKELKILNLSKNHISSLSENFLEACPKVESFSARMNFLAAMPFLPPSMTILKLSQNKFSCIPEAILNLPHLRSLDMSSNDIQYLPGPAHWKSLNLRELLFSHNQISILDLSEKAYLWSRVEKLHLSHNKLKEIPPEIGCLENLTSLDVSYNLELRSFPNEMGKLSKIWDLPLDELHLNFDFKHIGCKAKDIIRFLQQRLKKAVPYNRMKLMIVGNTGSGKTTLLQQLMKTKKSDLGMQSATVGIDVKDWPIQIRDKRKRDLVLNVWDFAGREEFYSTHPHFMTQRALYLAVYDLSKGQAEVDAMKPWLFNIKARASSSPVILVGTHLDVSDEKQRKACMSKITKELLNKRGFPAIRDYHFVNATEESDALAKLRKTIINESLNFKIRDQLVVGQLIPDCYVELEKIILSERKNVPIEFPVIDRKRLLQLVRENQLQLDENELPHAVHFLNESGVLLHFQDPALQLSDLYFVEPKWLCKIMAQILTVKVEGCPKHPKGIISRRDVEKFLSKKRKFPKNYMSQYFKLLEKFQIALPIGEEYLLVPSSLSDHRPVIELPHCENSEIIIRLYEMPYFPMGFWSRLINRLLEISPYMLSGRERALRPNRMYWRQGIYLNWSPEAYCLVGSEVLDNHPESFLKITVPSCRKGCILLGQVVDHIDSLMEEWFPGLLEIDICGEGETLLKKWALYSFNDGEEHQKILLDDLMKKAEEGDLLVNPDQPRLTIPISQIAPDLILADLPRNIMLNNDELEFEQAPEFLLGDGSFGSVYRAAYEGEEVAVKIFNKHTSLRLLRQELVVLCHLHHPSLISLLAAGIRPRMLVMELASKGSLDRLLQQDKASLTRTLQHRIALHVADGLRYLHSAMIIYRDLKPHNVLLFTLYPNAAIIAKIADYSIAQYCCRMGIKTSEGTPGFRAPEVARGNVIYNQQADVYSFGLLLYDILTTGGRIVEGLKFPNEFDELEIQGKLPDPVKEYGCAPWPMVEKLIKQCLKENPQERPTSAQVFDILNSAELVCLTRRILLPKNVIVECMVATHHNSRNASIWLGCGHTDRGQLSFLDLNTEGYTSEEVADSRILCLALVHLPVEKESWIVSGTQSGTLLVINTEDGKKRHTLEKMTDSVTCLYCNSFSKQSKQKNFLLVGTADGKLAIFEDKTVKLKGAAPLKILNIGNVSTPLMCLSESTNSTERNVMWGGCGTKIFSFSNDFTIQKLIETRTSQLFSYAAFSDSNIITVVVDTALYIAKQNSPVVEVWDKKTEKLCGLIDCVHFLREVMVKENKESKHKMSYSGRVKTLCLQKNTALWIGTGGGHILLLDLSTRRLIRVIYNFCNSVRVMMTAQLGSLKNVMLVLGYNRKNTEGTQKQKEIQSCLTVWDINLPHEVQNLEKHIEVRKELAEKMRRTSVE

[2] = Stability in human liver microsomes assessed as compound turnover rate measured after 40 mins; type: ADME, Microsome; settings: read-out: Drug metabolism
How it was run: (§1)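 In vitro incubation of compound with liver microsomes: human (HLM) for 40 min, mouse (MLM) for 30 min. Reported as % turnover of parent compound.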

[3] = Stability in mouse liver microsomes assessed as compound turnover rate measured after 30 mins; type: ADME, Microsome; settings: read-out: Drug metabolism; how it was run: as §1
[4] = Ratio of drug level in mouse brain to plasma; settings: read-out: BPR
How it was run: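 Mice; ratio based on total (not unbound) compound concentrations in brain versus plasma.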

[5] = Lipophilicity, log D of the compound at pH 7.4; type: physicochemical; settings: buffer

| Structure (SMILES) | pIC50 [1] | metabolised at 40 min [2] [%] | metabolised at 0.5 h [3] [%] | Kp [4] | logD [5] |
| --- | --- | --- | --- | --- | --- |
| Cc1n[nH]c2ccnc(Nc3cnn(C)c3)c12 | 6.08 | – | – | – | – |
| Cc1n[nH]c2ccnc(NC3CCOCC3)c12 | 6.72 | 0 | 4 | 1.6 | 1.2 |
| CC(C)Cn1cc(-c2n[nH]c3ccnc(NC4CCOCC4)c23)cn1 | 6.39 | – | – | – | – |
| c1cc2[nH]nc(-c3cnn(C4CCCC4)c3)c2c(NC2CCOCC2)n1 | 6.77 | – | – | – | – |
| Cc1n[nH]c2ccnc(NC(C)C)c12 | 6.06 | – | – | – | – |
| CCOc1nccc2[nH]nc(C)c12 | 6.36 | – | – | – | – |
| Cc1n[nH]c2ccnc(NC3CCC3)c12 | 6.28 | – | – | – | – |
| Cc1n[nH]c2ccnc(Nc3cccnc3)c12 | < 5.00 | – | – | – | – |
| Cc1noc2ccnc(NC3CCCCC3)c12 | < 5.00 | – | – | – | – |
| Cc1c[nH]c2ccnc(NC3CCCCC3)c12 | < 5.00 | – | – | – | – |
| c1cc(-c2n[nH]c3ccnc(NC4CCOCC4)c23)cc(N2CCOCC2)n1 | – | 17 | 11 | – | – |
| Cc1n[nH]c2ccnc(Nc3ccc(Cl)cc3)c12 | 6.41 | – | – | – | – |
| CC(C)n1cc(-c2n[nH]c3ccnc(NC4CCCCC4)c23)cn1 | 6.96 | 23 | 43 | – | 3.2 |
| CC(C)n1cc(-c2n[nH]c3ccnc(OC4CCCCC4)c23)cn1 | 8.70 | 36 | 66 | – | 3.7 |
| Cc1n[nH]c2ccnc(OC3CCCC3)c12 | 7.07 | 31 | 42 | – | – |
| Cc1n[nH]c2ccnc(NCc3ccc(Cl)cc3)c12 | 5.31 | – | – | – | – |

| Structure (SMILES) | pIC50 [1] | metabolised at 40 min [2] [%] | metabolised at 0.5 h [3] [%] | Kp [4] | logD [5] |
| --- | --- | --- | --- | --- | --- |
| Cn1cc(-c2n[nH]c3ccnc(NC4CCCCC4)c23)cn1 | 6.89 | 21 | 19 | – | 2.7 |
| Cc1n[nH]c2ccnc(NCC3CC3)c12 | 5.62 | – | – | – | – |
| Cc1n[nH]c2ccnc(N(C)C3CCCCC3)c12 | 5.80 | – | – | – | – |
| Cc1n[nH]c2ccnc(NC3CC3)c12 | 5.33 | – | – | – | – |
| Cc1n[nH]c2ccnc(OC3CCC3)c12 | 6.77 | 22 | 41 | – | – |
| Cc1n[nH]c2cncc(NC3CCCCC3)c12 | 6.11 | – | – | – | – |
| Cc1n[nH]c2ccnc(NC3CCCC3)c12 | 6.39 | 2 | 10 | – | – |
| Cc1nn(C)c2ccnc(NC3CCCCC3)c12 | < 5.00 | – | – | – | – |
| CC[C@H](C)Nc1nccc2[nH]nc(C)c12 | 6.52 | 6 | 9 | – | – |
| Cc1n[nH]c2ccnc(OC3CCN(C)CC3)c12 | 5.72 | – | – | – | – |
| c1cc2[nH]nc(-c3cnn(C4CCCC4)c3)c2c(OC2CCOCC2)n1 | 8.40 | – | – | – | – |
| Cc1n[nH]c2ccnc(N3CCOCC3)c12 | 5.52 | – | – | – | – |
| Cc1n[nH]c2ccnc(OC(C)C)c12 | 7.17 | 2 | 24 | – | – |
| Cc1n[nH]c2ccnc(O[C@@H]3CCOC3)c12 | 6.60 | 0 | 13 | – | – |
| CC(C)Cn1cc(-c2n[nH]c3ccnc(OC4CCOCC4)c23)cn1 | 7.82 | – | – | – | – |
| Cc1ccc(Nc2nccc3[nH]nc(C)c23)cc1 | 7.01 | 13 | 28 | – | – |
